Results collected from several papers.
Lines come from different studies, so protocols differ.
Target: Muscarinic acetylcholine receptor M2 (CHRM2, Homo sapiens, UniProt P08172)
Tested at: 10 µM
Residues used in one study (P08172 1-466): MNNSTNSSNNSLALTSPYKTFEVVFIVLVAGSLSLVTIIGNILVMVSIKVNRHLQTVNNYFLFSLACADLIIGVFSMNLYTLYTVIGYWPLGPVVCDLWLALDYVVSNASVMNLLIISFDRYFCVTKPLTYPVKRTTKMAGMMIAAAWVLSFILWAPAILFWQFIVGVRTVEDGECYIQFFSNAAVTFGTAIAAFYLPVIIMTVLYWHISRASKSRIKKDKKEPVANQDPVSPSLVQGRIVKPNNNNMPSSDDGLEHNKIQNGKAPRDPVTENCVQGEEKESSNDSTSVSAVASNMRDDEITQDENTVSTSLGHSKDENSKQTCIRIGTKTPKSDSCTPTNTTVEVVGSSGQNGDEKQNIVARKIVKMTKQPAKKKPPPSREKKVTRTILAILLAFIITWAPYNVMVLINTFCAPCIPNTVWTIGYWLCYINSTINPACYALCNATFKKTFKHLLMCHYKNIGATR

| SMILES | assay | inhibition |
| --- | --- | --- |
| O=C(Nc1ccc(S(=O)(=O)N2CCC(Cl)CC2)cc1)c1ccc([N+](=O)[O-])o1 | ligand displacement, radioligand | 10% |
| CCN(Cc1ccccc1C(F)(F)F)C(=O)C1CCN(S(=O)(=O)c2ccc3[nH]ncc3c2)CC1 | ligand displacement, radioligand | 1% |
| CCN(CC)c1ccc(C2Nc3ccc(C(=O)c4ccccc4)cc3NC3=C2C(=O)CC(C)(C)C3)cc1 (centres unmarked) | ligand displacement, radioligand | -1% |
| CCCNc1nc2ccccc2n1Cc1ccc(Cl)cc1 | ligand displacement | 13.7% |
| CC1CCN(c2ccnc(NCc3cn(C)cn3)n2)CC1 | ligand displacement | 7.21% |
| COc1cc(NC(C)=O)c(Cl)cc1C(=O)Nc1nccs1 | cell-free assay | -25.3% |
| Ic1cccc2cnccc12 | ligand displacement, radioligand | 0% |
| O=C1N=C(N2CCCCN2)S/C1=C\c1ccc(F)cc1O | ligand displacement, radioligand | < 10% |
| N#Cc1cc(Cn2c(N3CCCC3)nc3ccccc32)ccc1F | ligand displacement | 7.75% |
| O=C(c1ccc(Cl)cc1)N(Cc1ccccc1)C1CCCCC1 | cell-free assay | 38.2% |
| O=C(NNS(=O)(=O)c1ccccc1F)c1cc(F)cc(-c2ccccn2)c1 | cell-free assay | 15.9% |
